Experimental data published in ChEMBL document CHEMBL1137710, “Synthesis and in vitro antitumor activity of new quinoxaline derivatives” (2009).

Key:
Assay type in all cases: functional
LOX IMVI = experiment: Growth inhibition of human LOXIMVI cells after 48 hrs by sulforhodamine B assay
How it was run: (§1)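 NCI 60-human-tumor-cell-line panel, with compounds tested over a 5-log dose range. Values are taken from dose-response curves as log10 molar concentrations: GI50 is 50% net growth inhibition, TGI is total growth inhibition, and LC50 is 50% net cell death.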

SK-MEL-28 = experiment: Growth inhibition of human SK-MEL-28 cells after 48 hrs by sulforhodamine B assay; conditions: SK-MEL-28, 48 h; how it was run: as §1
SF-268 [1] = experiment: Anticancer activity against human SF268 cells assessed as cell growth at 100 uM after 48 hrs by sulforhodamine B assay; conditions: SF-268, 48 h, read-out: Activity
[2] = Growth inhibition of human Hs 578T cells after 48 hrs by sulforhodamine B assay; how it was run: as §1
DU-145 = experiment: Growth inhibition of human DU145 cells after 48 hrs by sulforhodamine B assay; conditions: DU-145, 48 h; how it was run: as §1
NCI-H460 [3] = experiment: Anticancer activity against human NCI-H460 cells assessed as cell growth at 100 uM after 48 hrs by sulforhodamine B assay; conditions: NCI-H460, 48 h, read-out: Activity
MCF7 [4] = experiment: Anticancer activity against human MCF7 cells assessed as cell growth at 100 uM after 48 hrs by sulforhodamine B assay; conditions: MCF7, 48 h, read-out: Activity
SN12C = experiment: Growth inhibition of human SN12C cells after 48 hrs by sulforhodamine B assay
How it was run: (§2)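 Run in the NCI 60-human-tumour-cell-line panel, tested over a 5-log dose range. Dose–response curves gave three values per cell line, each as a log10 molar concentration: GI50 (50% inhibition of net cell growth), TGI (total inhibition of net growth) and LC50 (50% net cell death). The mean graph midpoint is the arithmetic mean over all lines, with insensitive lines entered at the highest concentration tested.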

SR = experiment: Growth inhibition of human SR cells after 48 hrs by sulforhodamine B assay; how it was run: as §2
BT-549 = experiment: Growth inhibition of human BT549 cells after 48 hrs by sulforhodamine B assay; conditions: BT-549, 48 h; how it was run: as §1
RXF 393 = experiment: Growth inhibition of human RXF393 cells after 48 hrs by sulforhodamine B assay; conditions: RXF 393, 48 h; how it was run: as §1
PC-3 = experiment: Growth inhibition of human PC3 cells after 48 hrs by sulforhodamine B assay; conditions: PC-3, 48 h; how it was run: as §1
KM12 = experiment: Growth inhibition of human KM12 cells after 48 hrs by sulforhodamine B assay; conditions: KM12, 48 h; how it was run: as §1
NCI-H226 = experiment: Growth inhibition of human NCI-H226 cells after 48 hrs by sulforhodamine B assay; conditions: NCI-H226, 48 h; how it was run: as §1
ACHN = experiment: Growth inhibition of human ACHN cells after 48 hrs by sulforhodamine B assay
SNB-75 = experiment: Growth inhibition of human SNB75 cells after 48 hrs by sulforhodamine B assay; conditions: SNB-75, 48 h; how it was run: as §2
MCF7 [5] = experiment: Growth inhibition of human MCF7 cells after 48 hrs by sulforhodamine B assay; conditions: MCF7, 48 h; how it was run: as §1
A498 = experiment: Growth inhibition of human A498 cells after 48 hrs by sulforhodamine B assay; conditions: A498, 48 h; how it was run: as §1
SF-539 = experiment: Growth inhibition of human SF539 cells after 48 hrs by sulforhodamine B assay; conditions: SF-539, 48 h; how it was run: as §1
UACC-62 = experiment: Growth inhibition of human UACC62 cells after 48 hrs by sulforhodamine B assay; conditions: UACC-62, 48 h; how it was run: as §2
EKVX = experiment: Growth inhibition of human EKVX cells after 48 hrs by sulforhodamine B assay; how it was run: as §1
HCT-15 = experiment: Growth inhibition of human HCT15 cells after 48 hrs by sulforhodamine B assay; conditions: HCT-15, 48 h; how it was run: as §1
IGROV-1 = experiment: Growth inhibition of human IGROV1 cells after 48 hrs by sulforhodamine B assay; conditions: IGROV-1, 48 h; how it was run: as §1
HOP-92 = experiment: Growth inhibition of human HOP92 cells after 48 hrs by sulforhodamine B assay; conditions: HOP-92, 48 h; how it was run: as §1
SK-MEL-2 = experiment: Growth inhibition of human SK-MEL-2 cells after 48 hrs by sulforhodamine B assay; conditions: SK-MEL-2, 48 h; how it was run: as §1
MOLT-4 = experiment: Growth inhibition of human MOLT4 cells after 48 hrs by sulforhodamine B assay; conditions: MOLT-4, 48 h; how it was run: as §1
SK-MEL-5 = experiment: Growth inhibition of human SK-MEL-5 cells after 48 hrs by sulforhodamine B assay; conditions: SK-MEL-5, 48 h; how it was run: as §1
NCI-H460 [6] = experiment: Growth inhibition of human NCI-H460 cells after 48 hrs by sulforhodamine B assay; conditions: NCI-H460, 48 h; how it was run: as §1
SF-268 [7] = experiment: Growth inhibition of human SF268 cells after 48 hrs by sulforhodamine B assay; conditions: SF-268, 48 h; how it was run: as §1
[8] = read-out: pLC50 (the source's name) (converted)

COc1cc(CNc2nc3cc(N)cc(N)c3nc2-c2ccccc2)cc(OC)c1OC
GI50 (LOX IMVI): 3.16 µM | LC50 (LOX IMVI): 26.3 µM | TGI (LOX IMVI; read-out: pTGI (converted)): 10.5 µM | GI50 (SK-MEL-28): 8.51 µM | CC50 (SK-MEL-28; [8]): 36.3 µM | TGI (SK-MEL-28; read-out: pTGI (converted)): 17.8 µM | growth at 100 µM (SF-268 [1]): 15% | GI50 [2]: 3.02 µM | CC50 [2, 8]: > 50.1 µM | TGI ([2]; read-out: pTGI (converted)): 33.1 µM | GI50 (DU-145): 5.25 µM | CC50 (DU-145; [8]): > 50.1 µM | TGI (DU-145; read-out: pTGI (converted)): 20 µM | growth at 100 µM (NCI-H460 [3]): 7% | growth at 100 µM (MCF7 [4]): 0% | GI50 (SN12C): 8.71 µM | CC50 (SN12C; [8]): 32.4 µM | TGI (SN12C; read-out: pTGI (converted)): 16.6 µM | GI50 (SR): 0.891 µM | LC50 (concentration giving 50% net cell death) (SR): > 50.1 µM | TGI (SR; read-out: pTGI (converted)): > 50.1 µM | GI50 (BT-549): 3.8 µM | CC50 (BT-549; [8]): 27.5 µM | TGI (BT-549; read-out: pTGI (converted)): 11.2 µM | GI50 (RXF 393): 7.41 µM | CC50 (RXF 393; [8]): > 50.1 µM | TGI (RXF 393; read-out: pTGI (converted)): 20 µM | GI50 (PC-3): 2.19 µM | CC50 (PC-3; [8]): > 50.1 µM | TGI (PC-3; read-out: pTGI (converted)): > 50.1 µM | GI50 (KM12): 0.479 µM | LC50 (50% net cell kill) (KM12): > 50.1 µM | TGI (KM12; read-out: pTGI (converted)): 10.2 µM | GI50 (NCI-H226): 10 µM | LC50 (NCI-H226): > 50.1 µM | TGI (NCI-H226; read-out: pTGI (converted)): 22.4 µM | GI50 (ACHN): 5.37 µM | CC50 (ACHN; [8]): 23.4 µM | TGI (ACHN; read-out: pTGI (converted)): 11.2 µM | GI50 (SNB-75): 0.813 µM | LC50 (SNB-75): > 50.1 µM | TGI (SNB-75; read-out: pTGI (converted)): 14.5 µM | GI50 (MCF7 [5]): 1.55 µM | CC50 (MCF7 [5]; [8]): > 50.1 µM | TGI (MCF7 [5]; read-out: pTGI (converted)): > 50.1 µM | GI50 (A498): 6.31 µM | CC50 (A498; [8]): 33.9 µM | TGI (A498; read-out: pTGI (converted)): 14.8 µM | GI50 (SF-539): 1.35 µM | LC50 (SF-539): 26.9 µM | TGI (SF-539; read-out: pTGI (converted)): 7.94 µM | GI50 (UACC-62): 8.13 µM | CC50 (UACC-62; [8]): 29.5 µM | TGI (UACC-62; read-out: pTGI (converted)): 15.5 µM | GI50 (EKVX): 1.95 µM | LC50 (50% net cell kill) (EKVX): 27.5 µM | TGI (EKVX; read-out: pTGI (converted)): 8.32 µM | GI50 (HCT-15): 3.24 µM | LC50 (HCT-15): > 50.1 µM | TGI (HCT-15; read-out: pTGI (converted)): 13.8 µM | GI50 (IGROV-1): 9.12 µM | CC50 (IGROV-1; [8]): > 50.1 µM | TGI (IGROV-1; read-out: pTGI (converted)): > 50.1 µM | GI50 (HOP-92): 1.2 µM | LC50 (50% net cell death) (HOP-92): > 50.1 µM | TGI (HOP-92; read-out: pTGI (converted)): 3.09 µM | GI50 (SK-MEL-2): 16.2 µM | CC50 (SK-MEL-2; [8]): > 50.1 µM | TGI (SK-MEL-2; read-out: pTGI (converted)): > 50.1 µM | GI50 (MOLT-4): 12.3 µM | LC50 (MOLT-4): > 50.1 µM | TGI (MOLT-4; read-out: pTGI (converted)): > 50.1 µM | GI50 (SK-MEL-5): 0.724 µM | CC50 (SK-MEL-5; [8]): 29.5 µM | TGI (SK-MEL-5; read-out: pTGI (converted)): 7.76 µM | GI50 (NCI-H460 [6]): 1.51 µM | LC50 (50% net cell kill) (NCI-H460 [6]): > 50.1 µM | TGI (NCI-H460 [6]; read-out: pTGI (converted)): > 50.1 µM | GI50 (SF-268 [7]): 2.95 µM | LC50 (SF-268 [7]): 49 µM | TGI (SF-268 [7]; read-out: pTGI (converted)): 14.1 µM
